Test results from ChEMBL document CHEMBL2203241, “Natural product-derived antitumor compound phenethyl isothiocyanate inhibits mTORC1 activity via TSC2” (J Nat Prod, 2012).
The source made the active and inactive calls. No cut-off for these calls is given here.

What was measured:
MCF7 [1] = assay: Inhibition of HIF1alpha RNA translation in human MCF7 cells at 10 ug/mL pretreated for 1 hr prior to metabolic labeling by SDS-PAGE analysis; type: functional, cell-based
Procedure, shortened: (§1)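 MCF7 cells held 1 h in DMEM without L-glutamine, cysteine and methionine, with 10% dialysed FCS and 2 mM glutamine. Then pretreated 1 h with compound, cycloheximide 10 μg/mL or DMSO, and labelled 2 h with [35S] amino acids (0.75 MBq/mL) plus CoCl2 100 μM. RIPA lysates immunoprecipitated overnight at 4 °C with anti-HIF1α or isotype IgG; SDS-PAGE, phosphorimaging. Three independent experiments.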

MEF [2] = assay: Inhibition of growth in TSC2-deficient MEF cells after 6 days; type: functional, cell-based; conditions: Mus musculus, 144 h
Procedure, shortened: (§2)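 Growth assay: p53−/−TSC2−/− and control MEFs plated at 1000 cells/well and treated next day with compound, DMSO or nothing. After 6 days relative cell number read by CellTiter 96 AQueous One, expressed as % of untreated. IC50 from curve fit; mean ± SD of three independent experiments.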

MEF [3] = assay: Inhibition of growth in wild type MEF cells after 6 days; type: functional, cell-based; conditions: Mus musculus, 144 h; procedure, shortened: as §2
MCF7 [4] = assay: Increase in mTORC2 activity in human MCF7 cells induction of Akt phosphorylation at serine 473 after 4 hrs by immunoblotting analysis; type: cell-based
Procedure, shortened: (§3)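 MCF7 cells given 20 μM compound or DMSO for up to 4 h. Immunoblots for phospho-AKT T308, phospho-AKT S473, total AKT and β-actin. Phospho signals normalised to total AKT; total AKT normalised to β-actin. Mean ± SD of three independent experiments; repeated measures ANOVA with Tukey's test.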

MEF [5] = assay: Increase in mTORC2 activity in p53-/-TSC2-/- MEF cells assessed as […] in NDRG1 phosphorylation at threonine 346 after 3 hrs by immunoblotting analysis; type: cell-based; conditions: Mus musculus
Procedure, shortened: (§4)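 p53−/−TSC2+/+ and p53−/−TSC2−/− MEFs in standard serum-containing medium exposed to compound, DMSO (matched to 20 μM) or nothing for 3 h. Immunoblots probed for phospho-AKT S473, total AKT, phospho-NDRG1 T346 and total NDRG1, with HSC70 as loading control.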

MEF [6] = assay: Increase in mTORC2 activity in p53-/-TSC2-/- MEF cells assessed as […] of Akt phosphorylation at serine 473 after 3 hrs by immunoblotting analysis; type: cell-based; conditions: Mus musculus; procedure, shortened: as §4
MEF [7] = assay: Effect on mTORC2 in p53-/-TSC2+/+ MEF cells assessed as as NDRG1 phosphorylation at threonine 346 after 3 hrs by immunoblotting analysis; type: cell-based; conditions: Mus musculus; procedure, shortened: as §4
MEF [8] = assay: Effect on mTORC2 in p53-/-TSC2+/+ MEF cells assessed as Akt phosphorylation at serine 473 after 3 hrs by immunoblotting analysis; type: cell-based; conditions: Mus musculus; procedure, shortened: as §4
MEF [9] = assay: Inhibition of mTORC1 in p53-/-TSC2-/- MEF cells assessed as reduction of p70S6K phosphorylation at threonine 389 after 3 hrs by immunoblotting analysis; type: cell-based; conditions: Mus musculus
Procedure, shortened: (§5)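 p53−/−TSC2+/+ and p53−/−TSC2−/− MEFs in standard serum-containing medium exposed to a concentration series, DMSO (matched to 20 μM) or nothing for 3 h. Immunoblots for phospho-p70 S6K T389, total p70 S6K and β-actin. Mean ± SD of three independent experiments; ANOVA with Tukey's test within each line, t test between lines.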

MEF [10] = assay: Inhibition of mTORC1 in p53-/-TSC2+/+ MEF cells assessed as reduction of p70S6K phosphorylation at threonine 389 after 3 hrs by immunoblotting analysis; type: cell-based; conditions: Mus musculus; procedure, shortened: as §5
[11] = biological target: AMP-activated protein kinase, AMPK (Homo sapiens) (UniProt P54646+O43741+P54619+Q9UGJ0+Q9Y478+Q13131+Q9UGI9); assay: Induction of AMPK phosphorylation at threonine 172 in human MCF7 cells after 3 hrs by immunoblotting analysis; type: cell-based
[12] = biological target: Mitogen-activated protein kinase; ERK1/ERK2 (Homo sapiens) (UniProt P27361+P28482); assay: Induction of ERK1/2 phosphorylation at threonine 202/tyrosine 204 in human MCF7 cells after 3 hrs by immunoblotting analysis; type: cell-based
Mitogen-activated protein kinase; ERK1/ERK2 (Homo sapiens), sequence (P27361 whole entry, looked up): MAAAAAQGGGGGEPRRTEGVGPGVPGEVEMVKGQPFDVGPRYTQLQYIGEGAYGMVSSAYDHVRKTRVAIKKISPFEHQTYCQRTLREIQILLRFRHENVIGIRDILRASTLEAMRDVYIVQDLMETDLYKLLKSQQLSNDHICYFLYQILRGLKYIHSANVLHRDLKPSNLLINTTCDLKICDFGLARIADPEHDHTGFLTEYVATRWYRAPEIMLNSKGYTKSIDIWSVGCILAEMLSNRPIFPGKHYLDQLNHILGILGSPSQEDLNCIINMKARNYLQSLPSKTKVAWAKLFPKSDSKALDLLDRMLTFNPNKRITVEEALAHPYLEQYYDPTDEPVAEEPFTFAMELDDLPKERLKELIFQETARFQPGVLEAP
Mitogen-activated protein kinase; ERK1/ERK2 (Homo sapiens), sequence (P28482 whole entry, looked up): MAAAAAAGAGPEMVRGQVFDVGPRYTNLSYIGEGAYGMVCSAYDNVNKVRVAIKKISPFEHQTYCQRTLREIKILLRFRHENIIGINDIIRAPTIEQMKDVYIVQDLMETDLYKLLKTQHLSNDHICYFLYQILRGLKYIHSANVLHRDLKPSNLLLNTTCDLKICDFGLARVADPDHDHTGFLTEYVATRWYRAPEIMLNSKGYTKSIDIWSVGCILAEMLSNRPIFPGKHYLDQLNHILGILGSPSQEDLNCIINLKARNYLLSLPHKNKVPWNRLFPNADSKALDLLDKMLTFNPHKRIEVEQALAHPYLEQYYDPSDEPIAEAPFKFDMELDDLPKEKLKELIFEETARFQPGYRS

MCF7 [13] = assay: Induction of Akt phosphorylation at threonine 308 in human MCF7 cells after 4 hrs by immunoblotting analysis relative to total Akt; type: cell-based; procedure, shortened: as §3
MCF7 [14] = assay: Inhibition of Akt phosphorylation at threonine 308 in human MCF7 cells at 20 uM after 4 hrs by immunoblotting analysis; type: cell-based; procedure, shortened: as §3
MEF [15] = assay: Inhibition of mTORC1 in PTEN-/- MEF cells assessed as reduction of p70S6K phosphorylation after 3 hrs by immunoblotting analysis; type: cell-based; conditions: Mus musculus
Procedure, shortened: (§6)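 PTEN+/+ and PTEN−/− MEFs exposed to a concentration series, DMSO or nothing for 3 h. Immunoblots for phospho-p70 S6K T389, total p70 S6K and β-actin.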

MEF [16] = assay: Inhibition of mTORC1 in MEF cells assessed as reduction of p70S6K phosphorylation at threonine 389 at 2.5 to 5 uM after 3 hrs by immunoblotting analysis; type: cell-based; conditions: Mus musculus; procedure, shortened: as §6
MEF [17] = assay: Inhibition of mTORC1 in p53-/-TSC+/+ MEF cells assessed as reduction of p70S6K phosphorylation after 3 hrs by immunoblotting analysis; type: cell-based; conditions: Mus musculus; procedure, shortened: as §5
MEF [18] = assay: Inhibition of mTORC1 in PTEN+/+ MEF cells assessed as reduction of p70S6K phosphorylation after 3 hrs by immunoblotting analysis; type: cell-based; conditions: Mus musculus; procedure, shortened: as §6
mTORC1 (Homo sapiens) [19] = biological target: T1, mTORC1 (Homo sapiens) (UniProt P42345+Q8N122+Q9BVC4); assay: Inhibition of mTORC1 in human MCF7 cells assessed as reduction of p70S6K phosphorylation at 20 uM after 15 mins by immunoblotting analysis; type: cell-based
T1 sequence (Q8N122 whole entry, looked up, other chains not shown): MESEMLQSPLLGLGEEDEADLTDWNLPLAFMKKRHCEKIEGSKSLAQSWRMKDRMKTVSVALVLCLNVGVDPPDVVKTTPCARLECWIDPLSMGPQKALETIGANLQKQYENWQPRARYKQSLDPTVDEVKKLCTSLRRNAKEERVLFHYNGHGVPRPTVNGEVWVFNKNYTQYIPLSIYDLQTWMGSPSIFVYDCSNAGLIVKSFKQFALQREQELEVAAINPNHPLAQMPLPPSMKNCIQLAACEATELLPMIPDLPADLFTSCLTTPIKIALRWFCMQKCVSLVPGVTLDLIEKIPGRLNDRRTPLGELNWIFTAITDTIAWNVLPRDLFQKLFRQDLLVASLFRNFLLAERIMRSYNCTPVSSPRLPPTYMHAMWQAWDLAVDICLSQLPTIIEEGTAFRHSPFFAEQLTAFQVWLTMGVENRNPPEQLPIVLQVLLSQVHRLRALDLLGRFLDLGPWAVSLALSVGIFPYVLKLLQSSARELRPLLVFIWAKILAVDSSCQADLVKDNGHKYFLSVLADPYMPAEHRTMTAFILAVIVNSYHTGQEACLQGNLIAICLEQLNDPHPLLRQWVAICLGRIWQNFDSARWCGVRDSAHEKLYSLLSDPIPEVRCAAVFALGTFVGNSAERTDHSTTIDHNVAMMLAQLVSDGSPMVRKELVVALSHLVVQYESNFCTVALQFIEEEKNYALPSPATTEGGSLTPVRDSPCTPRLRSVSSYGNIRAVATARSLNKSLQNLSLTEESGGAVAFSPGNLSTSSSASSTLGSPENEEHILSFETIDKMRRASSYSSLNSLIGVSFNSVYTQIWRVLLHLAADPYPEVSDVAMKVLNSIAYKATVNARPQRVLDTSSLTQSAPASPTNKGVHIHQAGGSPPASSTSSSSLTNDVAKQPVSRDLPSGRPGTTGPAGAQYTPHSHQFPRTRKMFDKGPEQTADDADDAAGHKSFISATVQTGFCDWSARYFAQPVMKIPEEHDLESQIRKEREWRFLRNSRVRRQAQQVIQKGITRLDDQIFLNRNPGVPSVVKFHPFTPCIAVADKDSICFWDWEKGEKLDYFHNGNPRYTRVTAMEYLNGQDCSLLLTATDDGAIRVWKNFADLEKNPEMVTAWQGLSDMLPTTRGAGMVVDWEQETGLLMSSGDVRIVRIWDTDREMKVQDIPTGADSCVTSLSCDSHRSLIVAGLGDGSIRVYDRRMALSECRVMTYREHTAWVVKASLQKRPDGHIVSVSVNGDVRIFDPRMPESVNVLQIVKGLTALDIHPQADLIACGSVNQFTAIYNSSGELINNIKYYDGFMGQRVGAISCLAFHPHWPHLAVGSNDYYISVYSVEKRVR
T1 sequence (Q9BVC4 whole entry, looked up, other chains not shown): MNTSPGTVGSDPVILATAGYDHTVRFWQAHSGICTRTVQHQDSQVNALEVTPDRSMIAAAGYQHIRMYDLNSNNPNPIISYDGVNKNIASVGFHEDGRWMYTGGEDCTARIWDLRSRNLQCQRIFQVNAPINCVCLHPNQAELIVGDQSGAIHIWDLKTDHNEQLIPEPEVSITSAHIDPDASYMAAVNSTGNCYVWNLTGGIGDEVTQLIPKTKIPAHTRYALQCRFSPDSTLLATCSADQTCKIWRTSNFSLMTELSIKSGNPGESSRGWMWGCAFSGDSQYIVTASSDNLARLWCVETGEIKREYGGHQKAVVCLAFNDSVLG
Procedure, shortened: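 MCF7 cells exposed to 20 μM compound or DMSO over a time course; p70 S6K phosphorylation read by immunoblotting.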

mTORC1 (Homo sapiens) [20] = biological target: T1, mTORC1 (Homo sapiens); assay: Inhibition of mTORC1 in human MCF7 cells assessed as reduction of 4E-BP1 phosphorylation after 3 hrs by immunoblotting analysis; type: cell-based
Procedure, shortened: (§7)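 MCF7 cells exposed to a concentration series, DMSO or nothing for 3 h, then immunoblotted. Repeated measures ANOVA with Tukey's test.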

mTORC1 (Homo sapiens) [21] = biological target: T1, mTORC1 (Homo sapiens); assay: Inhibition of mTORC1 in human MCF7 cells assessed as reduction of p70S6K phosphorylation at threonine 389 after 3 hrs by immunoblotting analysis; type: cell-based; procedure, shortened: as §7
[22] = biological target: T2, Hypoxia inducible factors; HIF-1-alpha, HIF-2-alpha (Homo sapiens, UniProt Q16665+Q99814); assay: Inhibition of Serine/threonine-protein kinase mTOR complex 1-mediated HIF1alpha RNA translation in human MCF7 cells at 20 uM pretreated for 1 hr prior to metabolic labeling by SDS-PAGE analysis; type: cell-based; procedure, shortened: as §1
[23] = biological target: T2, Hypoxia inducible factors; HIF-1-alpha, HIF-2-alpha; assay: Inhibition of Serine/threonine-protein kinase mTOR complex 1-mediated HIF1alpha RNA translation in human MCF7 cells pretreated for 1 hr prior to metabolic labeling by SDS-PAGE analysis; type: cell-based; procedure, shortened: as §1

## C[C@@H]1C[C@@H]([C@H](O)CC2CC(=O)NC(=O)C2)C(=O)[C@@H](C)C1
MCF7 [1]
  inhibition: Active

## S=C=NCCc1ccccc1 [PHENETHYLISOTHIOCYANATE]
MEF [2]
  IC50: 8 µM
MEF [3]
  IC50: 4.7 µM
MCF7 [4]
  Activity: Active
MEF [5]
  Activity: Active
MEF [6]
  Activity: Active
MEF [7]
  Activity: inactive
MEF [8]
  Activity: inactive
MEF [9]
  inhibition: inactive
MEF [10]
  inhibition: Active
[11]
  Activity: inactive
[12]
  Activity: Active
MCF7 [13]
  fold change (FC): 3
MCF7 [14]
  inhibition: inactive
MEF [15]
  inhibition: Active
MEF [16]
  inhibition: Active
MEF [17]
  inhibition: Active
MEF [18]
  inhibition: Active
mTORC1 (Homo sapiens) [19]
  inhibition: Active
mTORC1 (Homo sapiens) [20]
  inhibition: Active
mTORC1 (Homo sapiens) [21]
  inhibition: Active
[22]
  inhibition: Active
[23]
  IC50: 7.5 µM
